Reference: the array DNA melting data of Ke et al. (doi:10.1101/2024.01.08.574731)

Legend:
[1] = folding enthalpy; higher = less favourable; fluorescence melt of hairpins on a sequencing array, two-state fit; settings: sodium 0.088 M
In short: (§1)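 Two-state fits, bootstrapped, provided melting temperature and folding enthalpy from Cy3 fluorescence normalised to pre-quench Cy3 and to control constructs. Library hairpins with annealed Cy3 and quencher oligos were imaged on a sequenced MiSeq flow cell in 50 mM Na-HEPES pH 8.0, 25 mM NaCl, at 2.5 °C intervals up to 60 °C. Four replicates were combined with inverse-variance weighting. A 9.35 °C upward shift was applied to fitted temperatures to match UV melts.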

[2] = melting temperature; fluorescence melt of hairpins on a sequencing array, two-state fit, raised by 9.35 °C to match UV melts; settings: sodium 0.088 M
In short: as §1

Sequence	folding enthalpy [1]	Tm [2]
GTCGTAGGAAACTATGGC (.(.(((....))).).)	-17.8 kcal/mol	32 °C
CGAGGGAAACCTCG (((((....)))))	-25.4 kcal/mol	53.7 °C
GATCCTCTTTAGGATC ((((((....))))))	-46.6 kcal/mol	52 °C
GCGATCGAAAGATAACGC ((((((....)))..)))	-26.2 kcal/mol	44.3 °C
GGGTCTGGAAACAGACCC (((((((....)))))))	-36.1 kcal/mol	68.8 °C
GTTGCAGGAAACCGCAAC (((((.(....).)))))	-43.8 kcal/mol	51.5 °C
GGTAAAGCGAAAGCTACC (((..(((....))))))	-19 kcal/mol	44.8 °C
GCTCACGAAAGTGCAGC ((((((....))).)))	-22.9 kcal/mol	52 °C
GTGCGCCGAAAGGCCCAC (((.(((....))).)))	-24.4 kcal/mol	48.5 °C
GCTGGGCGAAAGCCTGGC ((..(((....)))..))	-24.5 kcal/mol	60.9 °C
CGCTCGGAAACGAGTGCG ((((((....)))..)))	-15.8 kcal/mol	44.9 °C
GTAGGGAAACCTAC (((((....)))))	-25 kcal/mol	46.2 °C
GACAATGCGAAAGCAGTC (((..(((....))))))	-14 kcal/mol	40.4 °C
GTTCATCGAAAGATTAAC (((.(((....))).)))	-34.2 kcal/mol	32.6 °C
GCTTTGCGAAAGCGTAGC (((..((....))..)))	-19.6 kcal/mol	37.2 °C
GTGAGCGAAAGCTATCAC ((((((....)))..)))	-18.3 kcal/mol	37.6 °C
GTGGGGGGAAACCCCTAC ((.((((....)))).))	-17.8 kcal/mol	52.2 °C
GTTTAGCGAAAGCTTAAC (((.(((....))).)))	-22.1 kcal/mol	44.1 °C
GGGCACGGAAACGCACCC (((..((....))..)))	-20.2 kcal/mol	35.6 °C
CGCGGACCAATCCGCG ((((((....))))))	-39.2 kcal/mol	62.2 °C
GATCTCGTCCGAGATC ((((((....))))))	-38.4 kcal/mol	60.5 °C
GATATGGCGAAAGCCATC (((..(((....))))))	-7.03 kcal/mol	34.2 °C
GCCTGGGGAAACTCAGGC (((((.(....).)))))	-36 kcal/mol	58.4 °C

Sequence	folding enthalpy [1]	Tm [2]
GTTGTACGAAAGTAAAAC (((.(((....))).)))	-26.7 kcal/mol	38.8 °C
GGAGCTGGAAACGGCTCC (((((.(....).)))))	-48.2 kcal/mol	59.9 °C
GATCCAAGTATGGATC ((((((....))))))	-36.5 kcal/mol	50.3 °C
GATCGTGGGGACGATC ((((((....))))))	-36.2 kcal/mol	54.3 °C
GGGTTCGAAAGAAGCCCC ((((((....)))..)))	-20.9 kcal/mol	55.3 °C
GATCACTCGTGTGATC ((((((....))))))	-37.1 kcal/mol	57.1 °C
GTCAATGGAAACATTGGC (.(((((....))))).)	-27.7 kcal/mol	48.4 °C
GCTGGAGGAAACTCTGGC ((..(((....)))..))	-28 kcal/mol	41.6 °C
GAGACTGAAAAGTCTC ((((((....))))))	-35.9 kcal/mol	57.5 °C
GATCGTGGGAACGATC ((((((....))))))	-38.5 kcal/mol	61 °C
GATCACGAAAGTGTCATC ((((((....)))..)))	-13.8 kcal/mol	31.5 °C
GTCAGCGAAAGCTACGAC ((((((....)))..)))	-16.8 kcal/mol	41 °C
GGTATCTCGAAAGAGACC (((..(((....))))))	-21.1 kcal/mol	35.2 °C
GCAACCGGAAACAGTTGC (((((.(....).)))))	-31.7 kcal/mol	45.7 °C
GGCCGCGAAAGCGACGCC ((((((....)))..)))	-16.9 kcal/mol	66.4 °C
GATCGATACGTCGATC ((((((....))))))	-38.6 kcal/mol	54.5 °C
GTGGGCGAAAGCCGTCAC ((((((....)))..)))	-13.2 kcal/mol	36.9 °C
GGGTCCGGAAACGGATCC ((.((((....)))).))	-38.1 kcal/mol	59.1 °C
GCCACGCGAAAGCTAGGC (((..((....))..)))	-21.9 kcal/mol	52.1 °C
GCAGGGCGAAAGCATTGC (((..((....))..)))	-19.6 kcal/mol	53 °C
GGTCACGGAAACGTGGTC (..((((....))))..)	-16.8 kcal/mol	39.6 °C
GCATCCACGAAAGTGTGC (((..(((....))))))	-14.3 kcal/mol	37.6 °C
GACTGAGCGAAAGCTGTC (((..(((....))))))	-12.7 kcal/mol	44.1 °C

Sequence	folding enthalpy [1]	Tm [2]
GCCGAACGAAAGTTGGGC (((.(((....))).)))	-38.8 kcal/mol	58.5 °C
GGCGGCGAAAGCCGGGCC ((((((....)))..)))	-10.1 kcal/mol	58.1 °C
GTTCACGCGAAAGCGAAC (((..(((....))))))	-10.2 kcal/mol	32.7 °C
GCGTTTGAACGC ((((....))))	-20.3 kcal/mol	56.7 °C
GACACCGAAAGGTGTGTC ((((((....)))..)))	-11.3 kcal/mol	61.6 °C
GCTACGCGAAAGCTAAGC (((..((....))..)))	-13.1 kcal/mol	38.8 °C
GAATAAGCGAAAGCTTTC (((..(((....))))))	-9.51 kcal/mol	25.7 °C
GCTGCTGGAAACGGTAGC (((.(.(....).).)))	-31.3 kcal/mol	41.3 °C
GATCCGAGCTCGGATC ((((((....))))))	-37.3 kcal/mol	63 °C
GTTTGAGCGAAAGCTAAC (((..(((....))))))	-10.5 kcal/mol	31.1 °C
GATCTTGGCAAAGATC ((((((....))))))	-38.9 kcal/mol	53.2 °C
CAACTGAAAAGTTG (((((....)))))	-22.1 kcal/mol	46.2 °C
GATCGTCCTCACGATC ((((((....))))))	-42.9 kcal/mol	53.5 °C
GATCGTCTCCACGATC ((((((....))))))	-38.1 kcal/mol	53.7 °C
GGTGCTGGAAACAGTACC (((.(((....))).)))	-43.3 kcal/mol	53.5 °C
GGGGACGGAAACGCCCCC ((((.((....)).))))	-26.1 kcal/mol	57.9 °C
CGTCCACGGAAACGTACG (((..(((....))))))	-15.7 kcal/mol	28.5 °C
GTTCTCGAAAGAGAAAC ((((((....))).)))	-17 kcal/mol	39.7 °C
GGGTACGGAAACGTGCCC (((.(((....))).)))	-53.5 kcal/mol	60.1 °C
GATCAAGTTTTGATC ((((((...))))))	-29.4 kcal/mol	45.4 °C
GTCGATGGAAACGTCGAC (((((.(....).)))))	-37.6 kcal/mol	54.8 °C
GATCGCTCTTGCGATC ((((((....))))))	-38.9 kcal/mol	68 °C
GAGGAGGCGAAAGCCCTC (((..(((....))))))	-14.1 kcal/mol	44.1 °C

Sequence	folding enthalpy [1]	Tm [2]
GGAACCGGAAACGGTTTC (.(((((....))))).)	-21.3 kcal/mol	54.5 °C
GAGGACGAAAGTCGACTC ((((((....)))..)))	-14.9 kcal/mol	40.6 °C
GCTTACTCGAAAGAGAGC (((..(((....))))))	-14.5 kcal/mol	30.1 °C
GTAAGAGGAAACTCTTAC (((((((....)))))))	-42.2 kcal/mol	51 °C
GATCGAATAATCGATC ((((((....))))))	-30.8 kcal/mol	47.6 °C
GCACCGCGAAAGCGACGC ((..(((....)))..))	-15.6 kcal/mol	47.2 °C
GACGCCGGAAACGGTGTC (((.(((....))).)))	-45.9 kcal/mol	63.9 °C
GATCGTGCAAACGATC ((((((....))))))	-33 kcal/mol	66.9 °C
GATCGGAGGACCGATC ((((((....))))))	-31.2 kcal/mol	53.3 °C
GATTGGGGAAACCCAATC (((((((....)))))))	-41 kcal/mol	61 °C
GTGTTGGGAAACTAACAC (((((.(....).)))))	-36.4 kcal/mol	46.7 °C
GAAGAGGGAAACCTCCTC ((.((((....)))).))	-14.9 kcal/mol	26.4 °C
GATCTACCGCTAGATC ((((((....))))))	-29.4 kcal/mol	40 °C
GCGTAATACGC ((((...))))	-18.7 kcal/mol	51.9 °C
GTATGTGGAAACATATAC ((((.((....)).))))	-23.1 kcal/mol	37.2 °C
GGTTCTGCGAAAGCAACC (((..(((....))))))	-12.3 kcal/mol	31.1 °C
GATCATTCTTATGATC ((((((....))))))	-40.9 kcal/mol	48.6 °C
GTTGGTGGAAACATCAAC ((((.((....)).))))	-37.8 kcal/mol	46.5 °C
GATCCGGACCGGATC ((((((...))))))	-34.6 kcal/mol	57.3 °C
GACTACGAAAGTACGGTC ((((((....)))..)))	-20.4 kcal/mol	32 °C
GAAGTCGGAAACGGCTTC ((((.((....)).))))	-39.7 kcal/mol	54.5 °C
GCTTAGCGAAAGCGTAGC (((..((....))..)))	-28.9 kcal/mol	61.3 °C
GATCCACCCGTGGATC ((((((....))))))	-40.4 kcal/mol	57.9 °C
